Values joined by “and” are separate entries in the source; they are usually repeats but may differ in a detail not shown here. Equal values may be shown once.
Columns and labels:
Format in all cases: functional, Urine
[1] = tested on: Rattus norvegicus; experiment: Diuretic activity by measuring the urinary output at the dose of 150 mg/kg
Outline: (§1)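 Groups of eight male Sprague–Dawley-derived rats, fasted 18 h with water ad libitum, received oral doses by dosing needle in 5% acacia–isotonic saline; the vehicle served as control. Rats were placed in metabolism cages with no food or water, and urine was collected for 5 h. Bladders were then emptied by pulling at the tail base (modified Lipschitz method).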

[2] = tested on: Rattus norvegicus; experiment: Total Cl- milliequivalents excretion in diuretic test at the dose of 150 mg/kg
[3] = tested on: Rattus norvegicus; experiment: Total K+ milliequivalents excretion in diuretic test at the dose of 150 mg/kg
[4] = tested on: Rattus norvegicus; experiment: Total Na+ milliequivalents excretion in diuretic test at the dose of 150 mg/kg
[5] = tested on: Rattus norvegicus; experiment: Diuretic activity by measuring the urinary output at the dose of 25 mg/kg
Outline: (§2)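 Male Sprague–Dawley rats (195–225 g) were fasted and deprived of water for 18 h. The compound was given orally, dissolved in 25 mL/kg saline; controls got saline alone. Groups of eight were housed as pairs in metabolism cages. Urine volume was read at 2 and 5 h, with total Na+, Cl− and K+ mequiv excreted. Values are mean ± SEM, N = 8.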

[6] = tested on: Rattus norvegicus; experiment: Diuretic activity by measuring the urinary output at the dose of 75 mg/kg; outline: as §1
[7] = tested on: Rattus norvegicus; experiment: Total Cl- milliequivalents excretion in diuretic test at the dose of 25 mg/kg; outline: as §2
[8] = tested on: Rattus norvegicus; experiment: Total Cl- milliequivalents excretion in diuretic test at the dose of 75 mg/kg
[9] = tested on: Rattus norvegicus; experiment: Total K+ milliequivalents excretion in diuretic test at the dose of 25 mg/kg; outline: as §2
[10] = tested on: Rattus norvegicus; experiment: Total Na+ milliequivalents excretion in diuretic test at the dose of 25 mg/kg; outline: as §2
[11] = tested on: Rattus norvegicus; experiment: Total K+ milliequivalents excretion in diuretic test at the dose of 75 mg/kg
[12] = tested on: Rattus norvegicus; experiment: Total Na+ milliequivalents excretion in diuretic test at the dose of 75 mg/kg
[13] = tested on: Rattus norvegicus; experiment: Diuretic activity by measuring the urinary output at the dose of 50 mg/kg; outline: as §1
[14] = tested on: Rattus norvegicus; experiment: Total Cl- milliequivalents excretion in diuretic test at the dose of 50 mg/kg
[15] = tested on: Rattus norvegicus; experiment: Total K+ milliequivalents excretion in diuretic test at the dose of 50 mg/kg
[16] = tested on: Rattus norvegicus; experiment: Total Na+ milliequivalents excretion in diuretic test at the dose of 50 mg/kg
[17] = tested on: Rattus norvegicus; experiment: Diuretic activity by measuring the urinary output at the dose of 20 mg/kg; outline: as §1
[18] = tested on: Rattus norvegicus; experiment: Diuretic activity by measuring the urinary output at the dose of 40 mg/kg; outline: as §1
[19] = tested on: Rattus norvegicus; experiment: Total Cl- milliequivalents excretion in diuretic test at the dose of 12 mg/kg; outline: as §2
[20] = tested on: Rattus norvegicus; experiment: Total Cl- milliequivalents excretion in diuretic test at the dose of 1 mg/kg; outline: as §2
[21] = tested on: Rattus norvegicus; experiment: Total Cl- milliequivalents excretion in diuretic test at the dose of 27 mg/kg
Outline: (§3)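 Oral dosing was in 25 mL/kg saline to male Sprague–Dawley rats (195–225 g) after 18 h without food or water, with saline-only controls. Groups of eight were kept two per metabolism cage. Urinary Na+, Cl− and K+ were reported as total mequiv excreted, with electrolyte analysis done externally. Values are mean ± SEM of two rats per cage, N = 8.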

[22] = tested on: Rattus norvegicus; experiment: Total Cl- milliequivalents excretion in diuretic test at the dose of 9 mg/kg; outline: as §3
[23] = tested on: Rattus norvegicus; experiment: Total Cl-mequiv excretion in diuretic test at the dose of 3 mg/kg; outline: as §2
[24] = tested on: Rattus norvegicus; experiment: Diuretic activity by measuring the urinary output after 2 hr at the dose of 12 mg/kg; outline: as §2
[25] = tested on: Rattus norvegicus; experiment: Diuretic activity by measuring the urinary output after 2 hr at the dose of 1 mg/kg; outline: as §2
[26] = tested on: Rattus norvegicus; experiment: Total K+ milliequivalents excretion in diuretic test at the dose of 12 mg/kg; outline: as §2
[27] = tested on: Rattus norvegicus; experiment: Total K+ milliequivalents excretion in diuretic test at the dose of 1 mg/kg; outline: as §2
[28] = tested on: Rattus norvegicus; experiment: Total K+ milliequivalents excretion in diuretic test at the dose of 27 mg/kg; outline: as §3
[29] = tested on: Rattus norvegicus; experiment: Total K+ milliequivalents excretion in diuretic test at the dose of 3 mg/kg; outline: as §3
[30] = tested on: Rattus norvegicus; experiment: Total Na+ milliequivalents excretion in diuretic test at the dose of 12 mg/kg; outline: as §2
[31] = tested on: Rattus norvegicus; experiment: Total Na+ milliequivalents excretion in diuretic test at the dose of 1 mg/kg; outline: as §2
[32] = tested on: Rattus norvegicus; experiment: Total Na+ milliequivalents excretion in diuretic test at the dose of 27 mg/kg; outline: as §3
[33] = tested on: Rattus norvegicus; experiment: Total Na+ milliequivalents excretion in diuretic test at the dose of 3 mg/kg; outline: as §3
[34] = tested on: Rattus norvegicus; experiment: Total Na+ milliequivalents excretion in diuretic test at the dose of 9 mg/kg; outline: as §3
[35] = tested on: Rattus norvegicus; experiment: Diuretic activity by measuring the urinary output after 2 hr at the dose of 27 mg/kg
Outline: (§4)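 Male Sprague–Dawley rats (195–225 g) were fasted and deprived of water for 18 h, then dosed orally with compound dissolved in 25 mL/kg saline. Controls got 25 mL/kg saline alone. Groups of eight were used, housed two rats per metabolism cage right after dosing. Urine volume was collected at 2 h and 5 h after dosing. Values are mean ± SEM per cage pair, N = 8.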

[36] = tested on: Rattus norvegicus; experiment: Diuretic activity by measuring the urinary output after 2 hr at the dose of 3 mg/kg; outline: as §4
[37] = tested on: Rattus norvegicus; experiment: Diuretic activity by measuring the urinary output after 2 hr at the dose of 9 mg/kg; outline: as §4
[38] = tested on: Rattus norvegicus; experiment: Diuretic activity by measuring the urinary output after 5 hr at the dose of 12 mg/kg; outline: as §2
[39] = tested on: Rattus norvegicus; experiment: Diuretic activity by measuring the urinary output after 5 hr at the dose of 27 mg/kg; outline: as §4
[40] = tested on: Rattus norvegicus; experiment: Diuretic activity by measuring the urinary output after 5 hr at the dose of 3 mg/kg; outline: as §4
[41] = tested on: Rattus norvegicus; experiment: Diuretic activity by measuring the urinary output after 5 hr at the dose of 9 mg/kg; outline: as §4
[42] = tested on: Rattus norvegicus; experiment: Total K+ milliequivalents excretion in diuretic test at the dose of 9 mg/kg; outline: as §3

CC1(C(=O)NCc2cccnc2)NC(=O)c2ccccc2N1 (centres undefined) gave a Control [1] of 120%, an Excretion [2] of 1.5 m equiv and an Excretion [3] of 0.5 m equiv. For the same compound, the Excretion [4] was 1.4 m equiv.

O=C1NC(c2ccccc2)Nc2ncccc21 (centres undefined) gave a Control [5] of 114%, a Control [6] of 146% and an Excretion [7] of 1.4 m equiv. It also gave an Excretion [8] of 1.8 m equiv, an Excretion [9] of 0.5 m equiv and an Excretion [10] of 1.3 m equiv.

For CN(C)C(=O)C1(C)NC(=O)c2ccccc2N1 (centres undefined), the Control [1] was 100%, the Excretion [2] was 1.4 m equiv and the Excretion [3] was 0.4 m equiv. The Excretion [4] was 1.1 m equiv.

Work on O=C1NC(c2cccnc2)Nc2nccnc21 (centres undefined) yielded a Control [6] of 97%, an Excretion [8] of 1.2 m equiv and an Excretion [11] of 0.4 m equiv. For the same compound, the Excretion [12] was 1.2 m equiv.

Compound Nc1ccc(C2NC(=O)c3cccnc3N2)cc1 (centres undefined) has a Control [13] of 128%, an Excretion [14] of 1.5 m equiv and an Excretion [15] of 0.5 m equiv. It also gave an Excretion [16] of 1.5 m equiv.

O=C1NC(c2cccnc2)Nc2ccccc21 (centres undefined) was tested, and the Control [5] was 96%, the Excretion [7] was 1.1 m equiv and the Excretion [9] was 0.4 m equiv. It also gave an Excretion [10] of 1 m equiv.

COC(OC)C1(C)NC(=O)c2ccccc2N1 (centres undefined) showed a Control [5] of 118%, an Excretion [7] of 1.2 m equiv and an Excretion [9] of 0.4 m equiv. The Excretion [10] was 1.2 m equiv.

O=C1NC(c2ccc([N+](=O)[O-])cc2)Nc2ncccc21 (centres undefined) gave a Control [5] of 110%, a Control [6] of 115% and an Excretion [7] of 1.3 m equiv. It also gave an Excretion [8] of 1.7 m equiv, an Excretion [9] of 0.4 m equiv and an Excretion [10] of 1.2 m equiv. For the same compound, the Excretion ([12]; 75 mg/kg) was 1.5 m equiv and 0.6 m equiv.

NS(=O)(=O)c1cc(C(=O)O)c(NCc2ccco2)cc1Cl [FUROSEMIDE] gave a Control [17] of 444% and a Control [18] of 517%.

With NS(=O)(=O)c1cc2c(cc1Cl)NCNS2(=O)=O [HYDROCHLOROTHIAZIDE] the Control [5] was 201%, the Excretion [19] was 2.8 m equiv and the Excretion [20] was 2.5 m equiv. The Excretion [21] was 3 m equiv, the Excretion [22] was 2.7 m equiv and the Excretion [23] was 2.7 m equiv. For the same compound, the Excretion [24] was 7.9 mL, the Excretion [25] was 7.8 mL and the Excretion [26] was 0.7 m equiv and 0.6 m equiv. For the same compound, the Excretion [27] was 0.6 m equiv, the Excretion [28] was 0.8 m equiv and the Excretion [29] was 0.6 m equiv. For the same compound, the Excretion [30] was 2.5 m equiv, the Excretion [31] was 2 m equiv and the Excretion [32] was 2.5 m equiv. It also gave an Excretion [33] of 2.4 m equiv, an Excretion [34] of 2.2 m equiv and an Excretion [35] of 8.4 mL. The Excretion [36] was 8.1 mL, the Excretion [37] was 7.5 mL and the Excretion [38] was 16 mL and 13.9 mL. It also gave an Excretion [39] of 15.1 mL, an Excretion [40] of 15.8 mL and an Excretion [41] of 14.6 mL. For the same compound, the Excretion [42] was 0.6 m equiv.

Reference: ChEMBL document CHEMBL1122172, “Syntheses and diuretic activity of 1,2-dihydro-2-(3-pyridyl)-3H-pyrido[2,3-d]pyrimidin-4-one and related compounds” (1982)
